Assay results taken from ChEMBL document CHEMBL1135577, “Synthesis and biological evaluation of structurally highly modified analogues of the antimitotic natural product curacin A” (J Med Chem, 2002).
The source made the active and inactive calls. The calls are words filed in the database; no cut-off is given here.

Tests used:
A2780 [1] = assay: Tested for colchicine binding inhibition, using human ovarian cancer cell lines (at 5 uM ); format: functional
Procedure, shortened: (§1)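 [3H]colchicine (5 μM) was incubated with 1 μM tubulin and agent (1-250 μM) or DMSO vehicle (5% v/v) at 30 °C for 15 min or 37 °C for 10 min, in 1 M monosodium glutamate, 0.1 M glucose-1-phosphate, 1 mM MgCl2, 1 mM GTP and 0.5 mg/mL BSA. Samples were filtered through DEAE-cellulose and counted by scintillation. Values are means (N = 9 over four concentrations) ± SD.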

MCF7 = assay: Tested for 50% growth inhibitory concentration by using MCF-7 cell lines.; format: functional; settings: Homo sapiens
Procedure, shortened: (§2)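 Cultured human tumor cells were seeded at 500-2000 cells/well, allowed to attach for 48 h, then exposed continuously for 48 h to DMSO vehicle or agent at five concentrations (e.g., 50-0.08 μM, 10-0.016 μM or 1-0.0016 μM series), each in quadruplicate. A time-zero plate was included. Cell number was read by MTS/phenazine methanesulfonate at A490-A630. Values are means (N = 4 over 10 concentrations) ± SD.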

Tubulin (Bos taurus) = assay: Inhibition of tubulin polymerization of purified bovine brain tubulin
2008 [2] = assay: 50% Growth inhibitory concentration( GI 50 ) by using 2008 human ovarian carcinoma cell lines.; format: functional; procedure, shortened: as §2
A2780 [3] = assay: Compound was tested for Tubulin polymerization inhibition by using human ovarian cancer cell lines.; format: functional
Procedure, shortened: (§3)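 Tubulin (10 μM final, 1 mg/mL) was preincubated with agent in DMSO (4% v/v final) and 0.8 M monosodium glutamate for 15 min at 30 °C, then cooled to 0 °C and GTP (0.4 mM final) added. Turbidity at 350 nm was followed for 20 min at 30 °C. […] Values are averages of two determinations.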

PC-3 [4] = assay: 50% Growth inhibitory concentration by using PC -3 human prostate carcinoma cell lines (48h continuous exposure); format: functional; settings: PC-3, 48 h; procedure, shortened: as §2
2008 [5] = assay: Compound was tested for 50% growth inhibitory concentration by using human ovarian carcinoma cell lines (2008); format: functional; procedure, shortened: as §2
A2780 [6] = assay: Compound was tested for Tubulin polymerization inhibition by using human ovarian carcinoma cell lines.; format: functional; procedure, shortened: as §3
A2780 [7] = assay: Compound was tested for colchicine Binding Inhibition by using human ovarian carcinoma cell line (at 5 uM ); format: functional; procedure, shortened: as §1
MDA-MB-231 = assay: Compound was tested for 50% Growth Inhibitory concentration by using MDA-MB-231 cell lines.; format: functional; settings: Homo sapiens; procedure, shortened: as §2
PC-3 [8] = assay: Compound was tested for 50% growth inhibitory concentration by using human prostate carcinoma cell lines (PC -3); format: functional; procedure, shortened: as §2
A2780 [9] = assay: Compound was tested for Tubulin polymerization inhibition by using human ovarian carcinoma cell lines.;NA means not active; format: functional, cell-based; procedure, shortened: as §3
A2780 [10] = assay: Compound was tested for colchicine binding inhibition by using human ovarian carcinoma cell lines (at 5 uM );NA means not active; format: functional, cell-based; procedure, shortened: as §1

Row | Structure (SMILES) | inhibition at 5 µM (A2780 [1]) [%] | GI50 (MCF7) [nM] | IC50 (Tubulin (Bos taurus)) [nM] | also measured
1 | C=CC[C@@H](CC/C(C)=C/C=C/CC/C=C\[C@@H]1CSC([C@H]2C[C@@H]2C)=N1)OC | 88 | 990 | 770 | –
2 | C=CC[C@@H](CC/C=C/C=C/CC/C=C\[C@@H]1CSC([C@@H]2C[C@@H]2C)=N1)OC | 53 | 340 | – | –
3 | COc1cc(CCCCCCCC(C)CCC(O)c2cccs2)cc(OC)c1OC (stereo not drawn) | < 10 | – | – | GI50 2008 [2]: 26000 nM; TPI (A2780 [3]): 15%; GI50 (PC-3 [4]): 21 µM
4 | C=CC[C@@H](CC/C(C)=C/C=C/CC/C=C\c1csc(C(C)(C)C)n1)OC | 38 | – | – | GI50 2008 [2]: 300 nM; TPI (A2780 [3]): 100%; GI50 (PC-3 [4]): 0.24 µM
5 | C=CC[C@@H](CC/C(C)=C/C=C/CC/C=C\c1csc([C@@H]2C[C@@H]2C)n1)OC | 74 | 300 | 740 | –
6 | C=CC[C@@H](CC/C(C)=C/C=C/CC/C=C\[C@@H]1CSC([C@@H]2C[C@@H]2C)=N1)OCOC | 81 | 220 | 640 | –
7 | CCC[C@@H](CC/C(C)=C/C=C/CCCCC1CSC([C@@H]2C[C@@H]2C)=N1)OC (stereo partly drawn) | 1 | 3300 | 4600 | –
8 | C=CC[C@@H](CC/C(C)=C/C=C/CC/C=C\[C@@H]1CSC([C@H]2C[C@H]2C)=N1)OC | 48 | 360 | 2100 | –
9 | C=CCCC1=N[C@H](/C=C\CC/C=C/C=C(\C)CC[C@H](CC=C)OC)CS1 | 83 | 300 | 920 | –
10 | CC(C)=C/C=C/CC/C=C\[C@@H]1CSC([C@@H]2C[C@@H]2C)=N1 | – | – | > 50000 | –
11 | C=CC[C@@H](CC/C(C)=C/C=C/CC/C=C\[C@@H]1COC(C(C)(C)C)=N1)OC | < 10 | – | – | GI50 2008 [2]: 450 nM; TPI (A2780 [3]): 0%; GI50 (PC-3 [4]): 6.2 µM
12 | C=CCC1(CC/C(C)=C/C=C/CC/C=C\[C@@H]2CSC([C@@H]3C[C@@H]3C)=N2)OCCO1 | 92 | 30 | 780 | –
13 | C=CC[C@@H](CC/C(C)=C/C=C/CC/C=C\[C@@H]1CSC([C@@H]2C[C@@H]2C)=N1)OCC(F)(F)C(F)(F)C(F)(F)F | 12 | > 10000 | 5400 | –
14 | C=CC[C@@H](CC/C(C)=C/C=C/CC/C=C\[C@H]1CSC([C@@H]2C[C@@H]2C)=N1)OC | 3 | > 1000 | 5500 | –
15 | C=CC[C@@H](CC/C(C)=C/C=C/CCCO)OC | 0 | > 10000 | > 80000 | –
16 | CCC[C@@H](CC/C(C)=C/C=C/CC/C=C\[C@@H]1CSC([C@@H]2C[C@@H]2C)=N1)OC | 85 | 50 | 1200 | –

Row | Structure (SMILES) | inhibition at 5 µM (A2780 [1]) [%] | GI50 (MCF7) [nM] | IC50 (Tubulin (Bos taurus)) [nM] | also measured
17 | COc1cc(/C=N\OC[C@H]2C[C@@H]2C2C[C@]2(C)CCC(O)c2cccs2)cc(OC)c1OC (stereo partly drawn) | – | – | – | GI50 2008 [5]: 9.9 µM; TPI (A2780 [6]): 26%; inhibition at 5 µM (A2780 [7]): < 10%; GI50 (MDA-MB-231): 980 nM; GI50 (PC-3 [8]): 1200 nM
18 | C=CC[C@@H](CC[C@@]1(C)C[C@@H]1[C@H]1C[C@@H]1CC/C=C\[C@@H]1CSC([C@@H]2C[C@@H]2C)=N1)OC | – | – | – | GI50 2008 [5]: > 50 µM; TPI (A2780 [6]): 0%; inhibition at 5 µM (A2780 [7]): < 10%; GI50 (MDA-MB-231): > 50000 nM; GI50 (PC-3 [8]): > 50000 nM
19 | CCCCCCCc1cccc(CC/C=C\[C@@H]2CSC([C@@H]3C[C@@H]3C)=N2)c1 | – | – | > 50000 | –
20 | COc1cc(/C=C/CC/C=C/C=C(\C)CCC(O)c2cccs2)cc(OC)c1OC (stereo not drawn) | < 10 | – | – | GI50 2008 [2]: 21000 nM; TPI (A2780 [3]): 25%; GI50 (PC-3 [4]): 35 µM
21 | C=CC[C@H](O)CC/C(C)=C/C=C/CC/C=C\C1CSC([C@@H]2C[C@@H]2C)=N1 (stereo partly drawn) | 82 | 450 | 870 | –
22 | C=CC[C@@H](CC/C(C)=C/C=C/CC/C=C\[C@H](CSC(=O)[C@@H]1C[C@@H]1C)NC(C)=O)OC | 9 | 4200 | 1500 | –
23 | C=CC[C@@H](CC/C(C)=C/C=C/CC/C=C\[C@@H]1CSC([C@@H]2C[C@@H]2C)=N1)OC(=O)c1ccccc1 | 5 | > 10000 | > 80000 | –
24 | C=CC[C@@H](CC/C(C)=C\C=C\CC/C=C\[C@@H]1CSC([C@@H]2C[C@@H]2C)=N1)OC [CURACIN C] | 10 | 3600 | 2300 | –
25 | C=CC[C@@H](CC/C(C)=C/C=C\CC/C=C\[C@@H]1CSC([C@@H]2C[C@@H]2C)=N1)OC [CURACIN B] | 56 | 320 | 820 | –
26 | C=CC[C@@H](CC/C(C)=C/C=C/CC/C=C\[C@H](CSC)NC(C)=O)OC | 12 | 5200 | 3300 | –
27 | C=CC[C@@H](CC/C(C)=C/C=C/CC/C=C\c1coc(C(C)(C)C)n1)OC | < 10 | – | – | GI50 2008 [2]: > 50000 nM; TPI (A2780 [3]): 51%; GI50 (PC-3 [4]): > 50 µM
28 | CCCCCCCCCCCC/C=C\[C@@H]1CSC([C@@H]2C[C@@H]2C)=N1 | – | – | > 50000 | –
29 | C/C=C\[C@@H]1CSC([C@@H]2C[C@@H]2C)=N1 | – | – | – | NA (A2780 [9]): inactive; NA (A2780 [10]): inactive
30 | COc1cc(/C=C\CC/C=C/C=C(\C)CCC(O)c2cccs2)cc(OC)c1OC (stereo not drawn) | 39 | – | – | GI50 2008 [2]: 280 nM; TPI (A2780 [3]): >95%
31 | C=CC[C@H](CC/C(C)=C/C=C/CC/C=C\[C@@H]1CSC([C@@H]2C[C@@H]2C)=N1)OC | 56 | 180 | 670 | –
32 | C=CC[C@@H](CC/C(C)=C/C=C/CC/C=C\[C@@H]1CSC(C(C)(C)C)=N1)OC | 35 | – | – | GI50 2008 [2]: 220 nM; TPI (A2780 [3]): 100%; GI50 (PC-3 [4]): 0.13 µM
